Each structure is given as a SMILES string.

A short description of the data set: Toxicity liver stage against HepG2, at 10uM. Type of data set: cell-based. Also on record: test concentration 10 uM, cell line HepG2-A16-CD81EGFP. To be noted: human, HepG2-A16-CD81EGFP cells; read-out: INHIBITION
The method, boiled down: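 Uninfected HepG2-A16-CD81EGFP cells, 3 × 10^3 per well, 1536-well, plated on prespotted compound at 10 μM final, parasite-free screening media added to match infected plates; puromycin 10 μM positive, DMSO 0.5% negative; run in parallel with 48 h PbLuc assay at 37 °C, 5% CO2; viability by CellTiter-Glo luminescence, normalized to controls.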
In the case of `CCS(=O)(=O)N1CCC(NC(=O)c2cc(C(C)C)ccc2O)CC1`, the cytotoxicity at 10 µM was -5.16%.

Consider `CSCC(=O)N1CCCC1c1noc(C2CC2)n1` (stereo unspecified), for which the cytotoxicity at 10 µM amounted to 17%.

Regarding `CCCS(=O)(=O)N1CCN(c2ccc3nnc(CC)n3n2)CC1`, the cytotoxicity at 10 µM came to 8.75%.

With `COc1cccc(CNC(=O)c2nc3c(o2)CN(S(C)(=O)=O)C3)c1`, the cytotoxicity at 10 µM is 8.65%.

In the case of `CCNc1ncc(C(=O)NC(CCN(C)C)c2ccccc2)cn1` (stereo unspecified), the cytotoxicity at 10 µM was found to be 4.8%.

Turning to `COCc1ncc(CN2CC(Oc3c(C)cccc3C)C2)cn1`, the cytotoxicity at 10 µM came out at 5.12%.

With `O=C(CCN1CCCC1c1ccccn1)N1CCc2ccccc2C1` (stereo unspecified), the cytotoxicity at 10 µM turned out to be 2.87%.

With `Cc1nc(N(C)C)nc2c1COCC21CCN(C(=O)C2CC2)C1` (stereo unspecified), the cytotoxicity at 10 µM worked out at 4.27%.

For `CC(Cn1cccn1)NS(=O)(=O)Cc1ccc(F)cc1` (stereo unspecified), the cytotoxicity at 10 µM is 7.28%.

For `Fc1ccc(OCCCNC2=NCCCN2)cc1`, the cytotoxicity at 10 µM was -7.91%.

For the compound `O=C1CCC2(CCN(CC[C@H](O)c3ccccc3)CC2)CN1CCO`, the cytotoxicity at 10 µM is -4%.

In the case of `Cc1nn(C)c2ncc(CN3CCCCCC3)cc12`, the cytotoxicity at 10 µM amounted to 0.106%.

Take `COc1ccc(CN2C[C@H](N3CCCC3=O)[C@@H]3OCCC[C@@H]32)cc1`: the cytotoxicity at 10 µM stood at 9.51%.

Turning to `COc1cc(-c2nccn2CCn2cccn2)cc2c1OCO2`, the cytotoxicity at 10 µM was -3.81%.

Regarding `CCCS(=O)(=O)N1C[C@@H]2COC[C@]2(CN2CCOCC2)C1`, the cytotoxicity at 10 µM turned out to be 1.86%.

In the case of `COc1ncc(NCc2ccc(C#N)cc2)cc1C(N)=O`, the cytotoxicity at 10 µM was 0.217%.

For `COCc1csc(NC(=O)NCc2ncccc2C)n1`, the cytotoxicity at 10 µM is -2.6%.

With `CC(C)N1CCOCC2(CN(Cc3ccco3)CCO2)C1` (stereo unspecified), the cytotoxicity at 10 µM is -7.53%.

`O=C(CCc1cccnc1)N(Cc1ccsc1)CC1CCCO1` (stereo unspecified): the cytotoxicity at 10 µM is -11.5%.

Regarding `c1ccc(CCNc2ncnc3c2CCN(Cc2c[nH]cn2)CC3)cc1`, the cytotoxicity at 10 µM amounted to 3.16%.

Consider `COc1ccc(F)c(CN2CCCC(O)(CNCc3ccoc3)C2=O)c1` (stereo unspecified), for which the cytotoxicity at 10 µM worked out at 10.9%.

Turning to `Cc1c(S(=O)(=O)N2CCCC2c2nnc(-c3ccsc3)o2)cnn1C` (stereo unspecified), the cytotoxicity at 10 µM was 3.04%.

For the compound `O=C(O)C[C@@H]1CCN(C(=O)C2CCCC2)C[C@@H]1CCN1CCCCC1`, the cytotoxicity at 10 µM was -6.51%.

With `COc1c(CNCC(O)c2cccc(F)c2)c(C(C)C)nn1C` (stereo unspecified), the cytotoxicity at 10 µM came out at 2.31%.

On to `Clc1ccccc1-c1nc(CNC2CCc3ncnn3C2)cs1` (stereo unspecified), for which the cytotoxicity at 10 µM is -4.28%.

For the compound `CCn1nc2c(cc1=O)CN(Cc1nc(C)c3ccccc3n1)CC2`, the cytotoxicity at 10 µM is -9.35%.

As for `CN(Cc1ccco1)C(=O)NCc1ccnc(SC(C)(C)C)c1`, the cytotoxicity at 10 µM came out at 14.4%.

As to `Cc1ccnc(N2CCCC(c3nncn3C3CC3)C2)n1` (stereo unspecified), the cytotoxicity at 10 µM was -5.45%.

Take `CCc1noc(CN(CCC2CCCCC2)CC(N)=O)n1`: the cytotoxicity at 10 µM is 5.76%.

Consider `Cc1cc(C(=O)Nc2ccc3c(ccn3CCN3CCOCC3)c2)on1`, for which the cytotoxicity at 10 µM turned out to be 4.29%.

Take `N#CCC(=O)NCc1nnc2n1CCN(Cc1nccs1)C2`: the cytotoxicity at 10 µM was -149%.

As to `CCCc1ncc(CNC2(c3ccc(Cl)cc3)CCC2)cn1`, the cytotoxicity at 10 µM was -9.48%.

With `CC(NCc1cnc(N2CCOCC2)nc1)c1ccc(Cl)s1` (stereo unspecified), the cytotoxicity at 10 µM is -4.9%.

Consider `CCCS(=O)(=O)N1CCC2(CC(=O)N(c3cnn(C)c3)C2)C1` (stereo unspecified), for which the cytotoxicity at 10 µM turned out to be 4.59%.

With `O=C(N1CCOCC1)[C@@]12CCO[C@@H]1CCN(CC1CCC1)C2`, the cytotoxicity at 10 µM was found to be 11.1%.

As for `CC(C)c1cc(-c2nn3c(C(C)C)nnc3s2)[nH]n1`, the cytotoxicity at 10 µM amounted to 0.999%.

Take `CCc1nnc2n1CCN(C(=O)c1cc3ccccc3[nH]1)C2`: the cytotoxicity at 10 µM stood at 4.38%.

As for `Cc1cc(CNC(=O)Cc2c(C)nc3cc(=O)[nH]n3c2C)no1`, the cytotoxicity at 10 µM was -7.36%.

Take `CN(Cc1nnc(C2CC2)n1C)S(=O)(=O)c1ccc(F)c(C#N)c1`: the cytotoxicity at 10 µM was 18.4%.

`O=C(Cn1ccc(=O)[nH]c1=O)Nc1ccccc1F`: the cytotoxicity at 10 µM was -0.691%.

For the compound `Cc1nc(CN2CCOC(c3ccc(Cl)cc3)C2)oc1C` (stereo unspecified), the cytotoxicity at 10 µM is -10.1%.

Take `Cc1nc(CNC2CCCN(c3cccnn3)C2)no1` (stereo unspecified): the cytotoxicity at 10 µM was -5.55%.

For the compound `Cc1cc(C(=O)N2CCN(Cc3ccsc3)CC2)n(C)n1`, the cytotoxicity at 10 µM stood at 1.98%.

As for `c1ccc(N2CC[C@@H]3CN(Cc4ccncc4)CCO[C@@H]3C2)cc1`, the cytotoxicity at 10 µM was determined as 9.49%.

As to `Cc1cc(NC(=O)C(C)N2CCN(c3nc(C)ns3)CC2)on1` (stereo unspecified), the cytotoxicity at 10 µM was -9.48%.

For `Cn1ncc2c1C(COCC1CC1)CN(C(=O)c1cscn1)C2` (stereo unspecified), the cytotoxicity at 10 µM was -76%.

Take `O=C(NC[C@H]1OC[C@@H]2CCN(Cc3ccco3)C[C@@H]21)c1ccsc1`: the cytotoxicity at 10 µM is -18.3%.

Turning to `COc1ncccc1C(=O)N1CC[C@H]2C[C@@H](C)O[C@@H]2C1`, the cytotoxicity at 10 µM is -7.63%.

On to `CCS(=O)(=O)N1CCO[C@H]2[C@H](Oc3ncccc3F)CC[C@@H]21`, for which the cytotoxicity at 10 µM stood at 2.63%.

Regarding `CC(NC(=O)C1CCN(C(C)C)CC1)c1nncn1C1CCCC1` (stereo unspecified), the cytotoxicity at 10 µM was -6.93%.

Take `CCN1CCN(c2ccc(NC(=O)CC(C)C)c(C)c2)CC1`: the cytotoxicity at 10 µM is -8.87%.

As for `CN(Cc1ccccc1CN1CCCC1)C(=O)c1c(O)cccc1O`, the cytotoxicity at 10 µM was -5.84%.

On to `Cc1cnc(N2CCC3(CC2)CC3CN(C)Cc2cccnc2)nc1` (stereo unspecified), for which the cytotoxicity at 10 µM is -0.37%.

Take `CCc1nnc2n1CCN(C(=O)c1ccc3c(c1)NC(=O)CO3)C2`: the cytotoxicity at 10 µM was found to be 1.24%.

`CCCOc1cc(C)ccc1NC(=O)NCCNC(=O)C(C)C`: the cytotoxicity at 10 µM turned out to be 8.31%.

With `O=C(NCC1CCCO1)c1nc2c(s1)CCCN2Cc1ccccc1` (stereo unspecified), the cytotoxicity at 10 µM amounted to 1.84%.

Turning to `CCn1cnnc1C1CCN(C(=O)c2cc3c(s2)CCOC3)CC1`, the cytotoxicity at 10 µM is -6.37%.

In the case of `Cc1cnn(CCNCC(=O)NCCOc2ccc(F)cc2)c1`, the cytotoxicity at 10 µM is -4.45%.

Take `Cc1ccc(-c2ccc(=O)n(CC(=O)Nc3nccs3)n2)cc1`: the cytotoxicity at 10 µM was -10.2%.

Regarding `OCCn1nccc1C1CCN(CCOc2ccccc2Cl)CC1`, the cytotoxicity at 10 µM is -5.04%.

For `O=C(NCc1ccccc1)N1Cc2nc(COCC3CC3)oc2C1`, the cytotoxicity at 10 µM came out at 8.67%.

`Cc1nc(C)n(C2CCCN(C(=O)CCn3cncn3)C2)n1` (stereo unspecified): the cytotoxicity at 10 µM was -4.24%.

In the case of `CC(C)Cn1c(=O)n(CCCn2cccn2)c2cc(C(=O)O)cnc21`, the cytotoxicity at 10 µM stood at 1.18%.

As for `Cc1nn(CCCNC(=O)C2CCN(S(C)(=O)=O)CC2)cc1Cl`, the cytotoxicity at 10 µM is -1.94%.

For `Nc1nonc1C(=O)N1Cc2ccccc2OC2(CCOCC2)C1`, the cytotoxicity at 10 µM was -29.5%.

Regarding `CCn1nc(C)c2ncnc(NCC(=O)N3CCOCC3)c21`, the cytotoxicity at 10 µM turned out to be 3.54%.

In the case of `CC(C)c1nnc2sc(CC3CCS(=O)(=O)CC3)nn12`, the cytotoxicity at 10 µM is 4.62%.

As to `Cc1csc(C(Cc2cccs2)NCc2cc3c(cc2C)OCO3)n1` (stereo unspecified), the cytotoxicity at 10 µM was -8.9%.

On to `CCN(C(=O)Cn1cc(Cl)cn1)c1ccccc1`, for which the cytotoxicity at 10 µM is -8.01%.

Consider `Cc1cc(NC(=O)N2CCCC2C(=O)NC2CC2)c2ncccc2c1` (stereo unspecified), for which the cytotoxicity at 10 µM is -2.43%.

Take `CCOc1ccccc1C(=O)NS(=O)(=O)c1ccc2c(c1)OCCCO2`: the cytotoxicity at 10 µM came to 5.04%.

The record behind these values is ChEMBL document CHEMBL4513216, “Probing the Open Global Health Chemical Diversity Library for Multistage-Active Starting Points for Next-Generation Antimalarials” (ACS Infect Dis, 2020).
